Compounds with a hit are over-represented: about 3.9% of the library has one in this group of screens.
tim23-1 inh – tim23-1 yeast growth inhibition | 330,000 compounds, 1.3% hits | inhibition, % at 20 µM | S. cerevisiae tim23-1 growth, BacTiter-Glo luminescence, 24 h;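 active means growth inhibition of the mutant yeast at or above 50%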;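 further: temperature-sensitive mutant grown at 25 °C; plate controls were DMSO-treated mutant yeast for no effect and medium wells lacking yeast for full effect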
TIM10 inh – growth inhibitors of TIM10 yeast strain | 330,000 compounds, 1.4% hits | inhibition, % at 10 µM | AID 463195 | S. cerevisiae TIM10 strain growth, BacTiter-Glo luminescence, 24 h;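 active means inhibition of 40% or more at the single tested concentration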;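 further: wild-type TIM10 isogenic control strain grown at permissive 25 °C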
UPR CHOP act – apoptotic UPR (CHOP) activation. CHO-CHOP luciferase reporter, luminescence; percent of tunicamycin response over DMSO baseline. 330,000 compounds, 0.34% hits. activation, % at 10 µM;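 active means at 10 µM dose, activation of 40% or more, normalized to positive control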;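 further: 100% = tunicamycin at 10 µg/mL and 0% = DMSO alone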
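Material: CHO-CHOP cells, stable luciferase reporter of PERK-eIF2a-CHOP signalling; quantity: 500 reporter cells seeded per well; buffer or medium: F12 medium containing 10% fetal bovine serum; compound: one dose, 10 µM in 0.5% DMSO; incubation: 6 h compound treatment, 37 °C; measured by: Steady-Glo luciferase luminescence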
tim10-1 inh – inhibits growth of tim10-1 mutant yeast; S. cerevisiae tim10-1 ts strain growth, BacTiter-Glo, 24 h; 330,000 compounds, 2.2% hits; inhibition, % at 20 µM;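 active means inhibition of at least 40%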;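 further: mutant grown at 25 °C; 0% = DMSO wells with yeast and 100% = wells holding no yeast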
XBP1 UPR activ – activators of adaptive arm of unfolded protein response (XBP1); AID 463104; CHO-XBP1 luciferase reporter, IRE1-XBP1 UPR activation, luminescence; percent of tunicamycin response, DMSO as zero; activation, % at 20 µM; 330,000 compounds, 0.33% hits;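 active means versus positive control, 20 µM dose yields 30% or more activation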;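 further: 100% = tunicamycin at 10 µg/mL and 0% = DMSO only wells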
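Signal: luciferase luminescence; Assay system: CHO-XBP1 luciferase reporter cells; Amount: one thousand reporter cells per well; Dosing: 20 µM single concentration, DMSO 1%; Benchmarks: high control tunicamycin 10 µg/mL final, low control DMSO vehicle only; Schedule: 6 h compound exposure at 37 °C, 5% CO2; Evaluation: percent activation relative to tunicamycin reference.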
tim10-1 confirm – tim10-1 yeast growth inhibition, confirmed. shares compounds with tim10-1 inh. S. cerevisiae tim10-1 ts strain growth, BacTiter-Glo, 24 h. inhibition, % at 20 µM. 7,400 compounds, 56% hits. AID 463213;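 active means inhibition of yeast growth at or above a set limit in either of two repeat tests at 20 µM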;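 further: tim10-1 mutant grown at permissive 25 °C to find synthetic lethal compounds; 0% = DMSO yeast wells and 100% = medium wells without yeast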
tim10 confirm – confirmation of TIM10 yeast growth inhibitors; shares compounds with TIM10 inh; 4,600 compounds, 63% hits; inhibition, % at 10 µM; S. cerevisiae tim10 strain growth, BacTiter-Glo luminescence, 24 h;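 active means inhibition of yeast growth at or above a set limit in either of two replicates at 10 µM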;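 further: this counterscreen used the strain with wild-type TIM10; 0% = yeast with DMSO and 100% = medium wells lacking yeast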
tim23-1 confirm – tim23-1 yeast growth inhibition, confirmed. 4,400 compounds, 83% hits. inhibition, % at 20 µM. shares compounds with tim23-1 inh. AID 463218. S. cerevisiae tim23-1 growth, BacTiter-Glo luminescence, 24 h;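 active means inhibition above about 39% in either of two replicate wells at 20 µM, limit read from the data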;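 further: temperature-sensitive tim23-1 mutant grown at 25 °C; 0% = DMSO wells with yeast and 100% = medium wells without yeast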
The depositor's hits bear a star; · = not tested or not shown.

SMILES	tim23-1 inh	TIM10 inh	UPR CHOP act	tim10-1 inh	XBP1 UPR activ	tim10-1 confirm	tim10 confirm	tim23-1 confirm
Cn1c(NCCO)nc2c(c1=O)C1(CCCCC1)Cc1ccccc1-2	59*	31	2	59*	3	37*	·	63*
COc1ccc(N2CCN(C3CCCN(Cc4cccc(OC)c4)C3)CC2)cc1 (centres undefined)	-20	-14	4	-7	-4	·	·	·
CCOC(=O)c1cnc(-c2ccccc2)nc1N1CCOCC1	-5	-12	-1	29	-1	·	·	·
O=C(NC(=S)NCCc1ccccc1)c1ccccc1	55*	43*	3	45*	0	20	41*	48*
CC(C)CN(C(=O)C1COc2ccccc2O1)c1c(N)n(CC(C)C)c(=O)[nH]c1=O (centres undefined)	2	-5	0	3	1	·	·	·
Cc1c(C2(O)CCCCC2)[nH]c2cc(C(F)(F)F)ccc12	56*	25	0	42*	3	22	·	64*
CCOC(=O)C1CCCN(C(=S)NC(=O)c2cc(Br)ccc2Cl)C1 (centres undefined)	55*	37	-1	40*	-4	28	·	44*
C/C(=N\NC(=O)CNC(=O)c1ccccc1Br)c1ccco1	11	7	1	-9	-5	·	·	·
COc1ccc(NC(=O)/C(Cl)=C(/Cl)S(=O)Cc2ccc(Cl)cc2)cn1 (centres undefined)	73*	67*	-11	50*	-9	46*	90*	68*
COc1ccc(N2C(=O)CC(NNC(=O)c3cccnc3)C2=O)cc1 (centres undefined)	-5	16	0	0	-1	·	·	·
Nc1nnc(SC2CC(=O)N(c3ccccc3)C2=O)s1 (centres undefined)	59*	30	0	66*	-1	53*	·	58*
COc1ccc(-c2nc(-c3ccccc3)c(-c3cc([N+](=O)[O-])ccc3C)[nH]2)cc1O	53*	17	15	44*	-7	36*	·	58*
CC(C)(C)n1ncc2c(=O)n(Cc3ccc(Cl)cc3Cl)cnc21	20	20	-4	14	-2	·	·	·
O=C1Nc2ccccc2/C1=N\N=C\C1=C(N2CCOCC2)C(=C\c2ccccc2)/CC1	58*	47*	9	61*	7	52*	36*	51*
COc1ccc2nc(N3CCC(O)CC3)c(C#N)cc2c1	14	19	0	14	3	·	·	·
O=S1(=O)N=C(N/N=C/c2cccs2)c2ccccc21	-11	-9	-1	-11	2	·	·	·
CSc1n[nH]c2nc3c(c(=O)n12)C1(CCCC1)Cc1ccccc1-3	53*	39	0	48*	0	51*	·	55*
O=[N+]([O-])c1cccnc1S(=O)(=O)c1ccccc1	9	-5	-10	22	-10	·	·	·
Cc1cc(C)n(-c2cc(C(C)(C)C)nc3c(-c4ccc(Cl)cc4)cnn23)n1	41	34	4	40	3	30	·	·
S=C(NCCC(c1ccccc1)c1ccccc1)Nc1ccccc1Cl	38	26	1	34	-2	·	·	·
CCCCc1ccc(/C=C(\C#N)C(N)=S)s1	71*	53*	2	56*	-1	55*	60*	58*
CC1CCN(C(=O)c2cc(Cl)ccc2NC(=O)c2ccco2)CC1	13	-6	0	-38	1	·	·	·
COc1ccc(/C=C(\C#N)C(=O)NCCc2ccccc2)cc1OCc1ccccc1	24	0	0	21	-2	·	·	·
COc1ccc(OC)c(NC(=O)CSc2nnc(-c3cnccn3)n2C)c1	-5	6	2	-6	-2	·	·	·
C#Cc1cccc(NC(=O)c2ccc(Cl)cc2Cl)c1	68*	59*	9	53*	1	43*	52*	61*
SMILES	tim23-1 inh	TIM10 inh	UPR CHOP act	tim10-1 inh	XBP1 UPR activ	tim10-1 confirm	tim10 confirm	tim23-1 confirm
CCN(CC)Cc1nc2c(c(=O)[nH]1)C1(CCCCC1)Cc1ccccc1-2	50*	50*	2	41*	3	41*	47*	40*
CC(=O)Nc1ccc(N2CCCCC2)c(C(=O)Nc2cccc(C)c2)c1	54*	38	2	43*	2	57*	·	50*
CCSc1nc(-c2ccc(OC)cc2)cc(-c2ccccc2)c1C#N	-8	0	-2	9	-1	·	·	·
COc1ccc(C(=O)NCC(=O)OCC(=O)c2c(C)[nH]c3ccccc23)cc1OC	17	4	0	5	-2	·	·	·
CSc1ccc(CNC(=O)C2CCC(=O)N(Cc3cccc(F)c3)C2)cc1 (centres undefined)	-5	-8	0	-22	-2	·	·	·
Cc1cc(C)cc(N=Cc2ccc([N+](=O)[O-])s2)c1	55*	83*	3	56*	1	71*	86*	74*
COc1ccc([N+](=O)[O-])c(S(=O)(=O)c2ccccc2)n1	77*	-16	-9	50*	-9	46*	·	47*
CC(C)CCN(C(=O)CCCSc1nc2ccccc2[nH]1)c1c(N)n(Cc2ccccc2)c(=O)[nH]c1=O	-7	-26	0	-16	-2	·	·	·
CCn1c(/C=C2\C(=O)N(C)c3ccccc32)nc2ccccc2c1=O	52*	43*	-1	45*	7	39*	25	52*
Oc1c(Br)cc(Br)cc1/C=N/c1nccs1	75*	29	2	46*	0	34*	·	90*
Cc1[nH]c2ccccc2c1/C=C/c1nc2ccccc2c(=O)[nH]1	-10	-25	8	-10	6	·	·	·
Cc1occc1C(=O)N/N=C/c1cccc2ccccc12	-7	10	7	-14	9	·	·	·
COc1ccc(/C=N/NC(=O)C(=O)/C=C2\NC3(CCCC3)Cc3ccccc32)cc1	54*	37	5	42*	3	31*	·	36
O=C(NC1CC1)c1ccc2c(c1)C1C3CCC(C3)C1C(c1ccccc1)N2 (centres undefined)	62*	41*	3	50*	0	42*	0	54*
O=C(/C(N=Nc1cccc([N+](=O)[O-])c1)=C(/O)c1ccc(Br)cc1)C(F)(F)F	62*	27	19	62*	10	62*	·	73*

Bioassay records: PubChem, Sanford-Burnham Center for Chemical Genomics
